Test results: ChEMBL document CHEMBL1146504, “Resveratrol derivatives and their role as potassium channels modulators” (J Nat Prod, 2004)
The source made the active and inactive calls. The calls are words filed in the database; no cut-off is given here.

Experiments:
Format in all cases: cell-based
F11 [1] = test: Blockade of delayed rectifier potassium channel in mouse rat hybrid F11 cells at 90 uM by whole-cell patch clamp technique
How it was run: (§1)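 F11 cells (mouse neuroblastoma N18TG-2 × rat DRG) grown in DMEM with 4.5 g/L glucose and 10% FCS at 37 °C, 5% CO2, and plated about 24 h before recording. Whole-cell clamp with compensated capacitance and series resistance. Pipette: K-aspartate 130 mM, EGTA 10 mM, MgATP 1 mM, pCa 7. Cells perfused with low-K physiologic solution; step to 60 mV from −60 mV holding; TEA-isolated current. Drug applied by perfusion, DMSO 1:2000 final.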

F11 [2] = test: Blockade of delayed rectifier potassium channel in mouse rat hybrid F11 cells at 36 uM by whole-cell patch clamp technique; how it was run: as §1
F11 [3] = test: Blockade of inward rectifier potassium channel in mouse rat hybrid F11 cells at 36 uM by whole-cell patch clamp technique
F11 [4] = test: Blockade of delayed rectifier potassium channel in mouse rat hybrid F11 cells at 45 uM by whole-cell patch clamp technique; how it was run: as §1
F11 [5] = test: Blockade of inward rectifier potassium channel in mouse rat hybrid F11 cells at 45 uM by whole-cell patch clamp technique
F11 [6] = test: Blockade of sodium channel in mouse rat hybrid F11 cells by whole-cell patch clamp technique
How it was run: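 F11 cells (mouse neuroblastoma N18TG-2 × rat DRG hybrid) grown in DMEM with 4.5 g/L glucose and 10% FCS at 37 °C, 5% CO2. Cells were plated and incubated about 24 h before whole-cell recording. Pipette solution was K-aspartate based at pCa 7 with 1 mM MgATP. Compounds came from 300 mM DMSO stocks, with DMSO at 1:2000 final, and were delivered by local perfusion. Capacitance and series resistance were compensated 85–95%.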

Structure (SMILES)	Activity (F11 [1]) [%]	also measured
Oc1ccc(CCc2cc(O)cc(O)c2)cc1	52	–
CC(C)=CCOc1cc(O)cc(CCc2ccc(O)cc2)c1	–	Activity (F11 [2]): 55.5%; Activity (F11 [3]): 53.7%
Oc1cc(CCc2ccc(OCc3ccccc3)cc2)cc(OCc2ccccc2)c1	50	–
Oc1ccc(/C=C/c2cc(O)cc(O)c2)cc1	42.9	–
c1ccc(COc2ccc(CCc3cc(OCc4ccccc4)cc(OCc4ccccc4)c3)cc2)cc1	57	–
CC(C)=CCc1c(O)cc(CCc2ccc(O)cc2)cc1O	–	Activity (F11 [4]): 74%; Activity (F11 [5]): 50.1%
COc1ccc(CCc2cc(O)cc(O)c2)cc1	89.4	Activity (F11 [6]): Active
Oc1ccc(CCc2cc(O)cc(OCc3ccccc3)c2)cc1	89	–
COc1ccc(CCc2cc(OC)cc(OC)c2)cc1	38.6	–
COc1ccc(/C=C\c2cc(O)cc(O)c2)cc1	70.4	Activity (F11 [6]): Active
COc1cc(O)cc(CCc2ccc(O)cc2)c1	69	–
Oc1cc(O)cc(CCc2ccc(OCc3ccccc3)cc2)c1	89	–
